How the values were obtained:
[1] = Inhibition of tyrosine kinase activity in ER 22 membrane fraction by competition with the RRSrc peptide using [32P]-gamma ATP as radioligand; type: cell membranes
In short: (§1)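 Enzyme source was membrane fractions of ER 22 cells (CCL 39 cells transfected with EGF receptor). Inhibitors were added at various concentrations and phosphorylation of the peptide was measured.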

[2] = biological target: Epidermal growth factor receptor (Homo sapiens) (UniProt P00533); settings: ER22; 20 uM
[3] = Inhibition of ER22 EGF-receptor expressing cell membrane tyrosine kinase activity at 100 uM
[4] = Inhibition of ER22 EGF-receptor expressing cell membrane tyrosine kinase activity; in short: as §1
[5] = biological target: Epidermal growth factor receptor (Homo sapiens) (UniProt P00533); settings: ER22; 10 uM

Sequence of Epidermal growth factor receptor (Homo sapiens) (P00533 whole entry): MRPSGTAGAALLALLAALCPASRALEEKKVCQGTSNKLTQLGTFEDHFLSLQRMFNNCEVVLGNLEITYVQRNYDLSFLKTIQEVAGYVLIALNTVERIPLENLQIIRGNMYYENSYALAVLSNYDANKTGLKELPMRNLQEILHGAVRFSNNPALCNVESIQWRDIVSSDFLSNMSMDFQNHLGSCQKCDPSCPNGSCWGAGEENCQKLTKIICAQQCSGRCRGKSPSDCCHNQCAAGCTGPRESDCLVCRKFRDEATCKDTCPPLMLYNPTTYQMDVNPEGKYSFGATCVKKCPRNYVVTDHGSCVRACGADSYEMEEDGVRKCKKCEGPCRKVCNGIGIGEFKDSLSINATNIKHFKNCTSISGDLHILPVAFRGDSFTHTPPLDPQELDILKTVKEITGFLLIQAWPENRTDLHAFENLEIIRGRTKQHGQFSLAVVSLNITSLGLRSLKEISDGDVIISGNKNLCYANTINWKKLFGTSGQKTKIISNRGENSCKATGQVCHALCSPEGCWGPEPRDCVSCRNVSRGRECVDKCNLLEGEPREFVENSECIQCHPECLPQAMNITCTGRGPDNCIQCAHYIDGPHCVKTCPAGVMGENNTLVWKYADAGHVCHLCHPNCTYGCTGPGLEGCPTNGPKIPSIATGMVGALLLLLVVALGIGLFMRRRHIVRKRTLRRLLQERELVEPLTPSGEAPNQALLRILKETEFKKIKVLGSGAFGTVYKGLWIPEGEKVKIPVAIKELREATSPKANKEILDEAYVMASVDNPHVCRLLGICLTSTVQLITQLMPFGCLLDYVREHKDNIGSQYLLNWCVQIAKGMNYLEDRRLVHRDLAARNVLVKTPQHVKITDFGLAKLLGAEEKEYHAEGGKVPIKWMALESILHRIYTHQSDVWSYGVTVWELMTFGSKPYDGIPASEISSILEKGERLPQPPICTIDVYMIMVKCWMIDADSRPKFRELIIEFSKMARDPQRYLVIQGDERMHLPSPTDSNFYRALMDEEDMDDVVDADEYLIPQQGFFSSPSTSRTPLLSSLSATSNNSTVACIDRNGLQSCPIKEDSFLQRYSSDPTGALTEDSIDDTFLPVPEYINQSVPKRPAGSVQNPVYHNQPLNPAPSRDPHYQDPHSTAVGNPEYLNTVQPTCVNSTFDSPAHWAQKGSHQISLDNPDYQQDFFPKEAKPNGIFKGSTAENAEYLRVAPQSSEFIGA

SMILES | IC50 [1] [µM] | also measured
COC(=O)c1cc(/N=C/c2ccc(O)cc2)ccc1O | > 10 | –
COC(=O)c1cc(NCc2ccccc2O)ccc1O | 45 | –
COC(=O)c1cccc(NCc2cc(O)ccc2O)c1 | 1.6 | –
COC(=O)c1cc(/N=C/c2ccc(O)c(O)c2)ccc1O | 10 | inhibition [2]: 37%
COC(=O)c1cc(/N=C/c2cc(O)ccc2O)ccc1OC | > 100 | –
COC(=O)c1cc(NCc2cccc(O)c2)ccc1O | – | inhibition [3]: 37%
O=C(O)c1cccc(/N=C/c2cc(O)ccc2O)c1 | > 10 | –
COC(=O)c1ccc(NCc2cc(O)ccc2O)cc1O | 0.2 | –
COC(=O)c1cc(NCc2cc(OC)ccc2OC)ccc1O | > 100 | inhibition [2]: 18%
O=C(O)c1cccc(NCc2cc(O)ccc2O)c1 | 2.4 | –
COC(=O)c1cc(NCc2ccc(O)cc2)ccc1O | – | IC50 [4]: > 10 µM
O=C(O)c1cc(/N=C/c2ccccc2O)ccc1O | > 100 | –
COC(=O)c1cc(NCc2cc(O)ccc2O)ccc1O | 0.6 | –
COC(=O)c1ccc(/N=C/c2cc(O)ccc2O)cc1O | > 10 | –
COC(=O)c1cc(/N=C/c2cccc(O)c2)ccc1O | > 100 | inhibition [2]: 20%
COC(=O)c1cc(NCc2cc(O)ccc2O)ccc1OC | 5 | –
O=C(O)c1cc(/N=C/c2cc(O)ccc2O)ccc1O | 5 | –
COC(=O)c1cc(/N=C/c2cc(O)ccc2O)ccc1O | 100 | –
COC(=O)c1cc(/N=C/c2ccc(O)cc2O)ccc1O | > 100 | inhibition [2]: 65%
COC(=O)c1cc(/N=C/c2ccccc2O)ccc1O | > 100 | –
O=C(O)c1cc(NCc2ccccc2O)ccc1O | 25 | –
COC(=O)c1cc(/N=C/c2cc(OC)ccc2OC)ccc1O | > 10 | inhibition [5]: 14%

— ChEMBL document CHEMBL1127084, “Synthesis and structure-activity studies of a series of [(hydroxybenzyl)amino]salicylates as inhibitors of EGF receptor-associated tyrosine kinase activity” (J Med Chem, 1993)
